Assay results from different studies.
Compare with care: the assays were run in different laboratories.
Target: Ephrin type-A receptor 5 (EPHA5, Homo sapiens, UniProt P54756)
Residues used in one study (P54756 675-936, limits assumed): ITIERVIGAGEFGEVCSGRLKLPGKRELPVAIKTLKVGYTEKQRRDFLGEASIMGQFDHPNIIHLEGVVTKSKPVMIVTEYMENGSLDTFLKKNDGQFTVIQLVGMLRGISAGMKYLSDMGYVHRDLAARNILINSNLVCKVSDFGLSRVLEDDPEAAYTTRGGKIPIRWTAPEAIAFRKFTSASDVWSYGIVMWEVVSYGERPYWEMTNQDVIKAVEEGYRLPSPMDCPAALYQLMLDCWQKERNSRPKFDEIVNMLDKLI

SMILES	observed	action	technique	concentration	measurement	result
Cc1cc(NC(=O)c2cccc3cc(-c4cccc5[nH]nc(N)c45)ccc23)ccc1F	enzyme activity	inhibitor		0.1 µM	activity vs control	99%
CCCS(=O)(=O)Nc1ccc(F)c(C(=O)c2c[nH]c3ncc(-c4ccc(Cl)cc4)cc23)c1F	enzyme activity	inhibitor		1 µM	inhibition	< 20%
Oc1ccc(-c2nc(-c3ccncc3)c(-c3ccc(F)cc3)[nH]2)cc1	cell-free assay			0.5 µM	remaining signal	90.7%
COc1cc(Cl)c(C(=O)N[C@@H](CN[C@H]2CC[C@@H](N)CC2)Cc2ccc(C#N)cc2)cc1-c1ccc(CN[C@H](C)c2ccc(C)cc2)o1	enzyme activity	inhibitor		1 µM	remaining activity	90%
FC(F)(F)c1ccc2c(c1)nc(-c1cccnc1)n2C1CC1	cell-free assay		competition with immobilised ligand	1 µM	remaining binding	96%
C#Cc1cccc(Nc2ncnc3cc(OCCOC)c(OCCOC)cc23)c1	cell-free assay			0.5 µM	remaining signal	99.1%
CC/C(=N\NC(=O)NCc1cccc(O)c1)c1ccc(O)c(C)c1O	enzyme activity	inhibitor		0.1 µM	inhibition	-3.3%
CNC(=O)c1cc(Oc2ccc(NC(=O)Nc3ccc(Cl)c(C(F)(F)F)c3)cc2)ccn1	enzyme activity	inhibitor		0.3 µM	inhibition	32%
O=c1nc(-c2ccccn2)sc2ccccc12	cell-free assay		competition with immobilised ligand	1 µM	remaining binding	94%
COc1cc(-c2cc(-c3ccc(N4CCNCC4)cc3)cnc2C)cc(OC)c1OC	enzyme activity	inhibitor		0.1 µM	inhibition	5%
C[C@H](NC(=O)c1cnc2n1[C@](C)(Cc1ccc(C#N)cc1)C(=O)N2c1cc(Cl)c(F)c(Cl)c1)C(=O)NC1(c2ccccn2)CC1	cell-free assay		competition with immobilised ligand	1 µM	remaining binding	100%
O=C(Nc1cnn(-c2csc(C(=O)NC3COC3)c2)c1)Nc1ccccc1Cl	enzyme activity	inhibitor		5 µM	remaining activity	96.9%
Cc1ccc(Nc2nccc(N(C)c3ccc4c(C)n(C)nc4c3)n2)cc1S(N)(=O)=O	enzyme activity	inhibitor		10 µM	inhibition	70%
COc1cc2ncnc(Nc3ccc(Oc4ccccc4)cc3C)c2cc1OC	enzyme activity	inhibitor		1 µM	inhibition	5%
CCc1ccccc1C(=O)Nc1n[nH]c2c(C)c(F)c(C3C(C#N)=C(C)N(C)C(C)=C3C#N)cc12	cell-free assay		competition with immobilised ligand	1 µM	remaining binding	87%
CCN(CC)CCNC(=O)c1c(C)[nH]c(/C=C2\C(=O)Nc3ccc(F)cc32)c1C	enzyme activity	inhibitor		10 µM	inhibition	58%
CNC(=O)c1cc2c(Oc3ccc(NC(=O)C4(C(=O)Nc5ccc(F)cc5)CC4)cc3)ccnc2cc1OC	enzyme activity	inhibitor	radiometric	1 µM	inhibition	96%
Cc1cc(-n2nc(Cc3cc(F)cc(C(F)(F)F)c3)nc2C)ccc1C(N)=O	cell-free assay		competition with immobilised ligand	1 µM	remaining binding	100%
CC(C)(C)c1nc(-c2cccc(NS(=O)(=O)c3c(F)cccc3F)c2F)c(-c2ccnc(N)n2)s1	enzyme activity	inhibitor	radiometric	1 µM	remaining activity	116%
CNCc1ccccc1-c1csc([C@H](C)Nc2nc(C)nc3cc(OC)c(OC)cc23)c1	cell-free assay		competition with immobilised ligand	1 µM	remaining binding	100%
Cc1sc(C(=O)NC2COC2)cc1-n1cc(NC(=O)Nc2c(F)cccc2Cl)cn1	enzyme activity	inhibitor		10 µM	remaining activity	106%
C[C@@H]1CN(c2cc(-c3nn(C)c4ccc(OC5(C)CC5)cc34)ncn2)C[C@H](C)O1	cell-free assay		competition with immobilised ligand	1 µM	remaining binding	100%
O=C1Nc2ccc(Cl)cc2C1=Cc1cc(Cl)c(O)c(Cl)c1	cell-free assay			0.5 µM	remaining signal	99.4%
Cn1cc(Cl)c2c(Oc3c(F)cc(Nc4cc(Cl)nc(N)n4)cc3F)ccnc21	cell-free assay		competition with immobilised ligand	0.1 µM	remaining binding	100%
CC(C)(O)[C@H]1CC[C@H](Nc2ccc3ncc(-c4cccc(C(F)(F)F)c4)n3n2)CC1	enzyme activity	inhibitor		1 µM	remaining activity	101%
